This note sets out measurements from ChEMBL document CHEMBL4390654, “Microwave-assisted solid-phase synthesis of antisense acpP peptide nucleic acid-peptide conjugates active against colistin- and tigecycline-resistant E. coli and K. pneumoniae” (Eur J Med Chem, 2019).

What is called MIC is the smallest concentration in the dilution series that meets the test's criterion for growth inhibition.

Each structure is given as a SMILES string. Where only a bound is given, the exact number is not on record here.

In data set [1] the test system is Escherichia coli. The experiment in a line: Antibacterial activity against Escherichia coli ATCC 25922 assessed as reduction in microbial growth incubated for 20 hrs. It counts as functional. Conditions: ATCC 25922, 20 h. In short, it runs like this: (§1)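 Broth microdilution MIC (modified Hancock protocol) in non-binding polystyrene plates. Inoculum ~2 × 10^5 CFU/mL in Mueller-Hinton broth with Mg²⁺ and Ca²⁺ at 4 mg/L each. Compounds dissolved in water, diluted in 0.01% acetic acid/0.2% BSA (final), added as 10× stocks. Covered plates incubated 20 h at 35 °C (± 2 °C) with 220 rpm circular shaking before MIC read.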

In data set [2] the test system is Escherichia coli. The experiment in a line: Antibacterial activity against Escherichia coli lacking a functional SbmA assessed as reduction in microbial growth incubated for 20 hrs. In short, it runs like this:
(§2)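 Broth microdilution MIC after a modified Hancock protocol for cationic peptides, in non-binding polystyrene plates. Inoculum ~2 × 10^5 CFU/mL in Mueller-Hinton broth with Mg²⁺ and Ca²⁺ at 4 mg/L each. Compounds dissolved in water, diluted in 0.01% acetic acid, 0.2% BSA (final), added as 10× aliquots. Covered plates incubated 20 h at 35 °C (± 2 °C) with shaking at 220 rpm. MIC read as lowest inhibiting concentration.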

The test system of data set [3] is Klebsiella pneumoniae. Briefly: Antibacterial activity against Klebsiella pneumoniae ATCC 13883 assessed as reduction in microbial growth incubated for 20 hrs. Conditions: ATCC 13883, 20 h. It counts as functional. In short, it runs like this: as §2
Data set [4] deals with Pseudomonas aeruginosa. Briefly: Antibacterial activity against Pseudomonas aeruginosa PAO1 assessed as reduction in microbial growth incubated for 20 hrs. It counts as functional. Conditions: PAO1, 20 h. In short, it runs like this:
as §2

Data set [5] concerns Acinetobacter baumannii. Briefly: Antibacterial activity against Acinetobacter baumannii ATCC 19606 assessed as reduction in microbial growth incubated for 20 hrs. The format is functional. Particulars: ATCC 19606 = CIP 70.34 = JCM 6841, 20 h. In short, it runs like this: as §2
Data set [6] has as its system Staphylococcus aureus. Briefly: Antibacterial activity against Staphylococcus aureus ATCC 29213 assessed as reduction in microbial growth incubated for 20 hrs. It counts as functional. Conditions: ATCC 29213, 20 h. A digest of the protocol: as §2
Data set [7] relates to Escherichia coli. The experiment in a line: Antibacterial activity against multi-drug resistant Escherichia coli NMI 3548/14 assessed as reduction in microbial growth incubated for 20 hrs. It counts as functional. Particulars: NMI 3548/14, 20 h. In short, it runs like this: as §1
Data set [8] has as its system Escherichia coli. The experiment in a line: Antibacterial activity against multi-drug resistant Escherichia coli NMI 3898/15 assessed as reduction in microbial growth incubated for 20 hrs. Conditions: NMI 3898/15, 20 h. The format is functional. In short, it runs like this: as §1
For data set [9], the system named is Klebsiella pneumoniae. The experiment in a line: Antibacterial activity against multi-drug resistant Klebsiella pneumoniae NMI 2697/14 assessed as reduction in microbial growth incubated for 20 hrs. The format is functional. Conditions: NMI 2697/14, 20 h. A digest of the protocol:
as §1

Data set [10] has as its system Klebsiella pneumoniae. Briefly: Antibacterial activity against multi-drug resistant Klebsiella pneumoniae NMI 3081/09 assessed as reduction in microbial growth incubated for 20 hrs. It counts as functional. Conditions: NMI 3081/09, 20 h. A digest of the protocol: as §1
Data set [11] in a line: Hemolytic activity against RBC (unknown origin) at 100 uM. Particulars: red blood cells (erythrocytes); read-out: Activity. The format is ADME, cell-based, Erythrocyte.
The nature of data set [12]: Ratio of MIC for Escherichia coli ATCC 25922 to MIC against Escherichia coli NMI 3898/15. The format is functional.
The nature of data set [13]: Ratio of MIC for Escherichia coli ATCC 25922 to MIC for Klebsiella pneumoniae ATCC 13883. The format is functional.

On to `CC[C@H](C)[C@H](NC(=O)[C@@H]1CCCN1C(=O)[C@H](CCCNC(=N)N)NC(=O)[C@@H]1CCCN1C(=O)[C@H](Cc1cnc[nH]1)NC(=O)[C@H](CO)NC(=O)[C@@H](NC(=O)[C@@H]1CCCN1C(=O)[C@H](CCCNC(=N)N)NC(=O)[C@@H]1CCCN1C(=O)[C@H](CO)NC(=O)[C@H](Cc1ccc(O)cc1)NC(=O)[C@@H]1CCCN1C(=O)[C@H](CCCNC(=N)N)NC(=O)[C@@H]1CCCN1C(=O)[C@H](CCCNC(=N)N)NC(=O)CCCCCNC(=O)[C@@H](N)CCCNC(=N)N)[C@@H](C)O)C(=O)N[C@@H](CCCNC(=N)N)C(=O)N[C@H](C(=O)N[C@@H](CSC1CC(=O)N(CCC(=O)NCCOCCOC(=O)N[C@@H](CS)C(=O)N[C@H](C(=O)N[C@@H](CS)C(=O)N[C@@H](C)C(=O)N[C@H](C(=O)N[C@@H](C)C(=O)N[C@@H](CS)C(=O)N[C@H](C(=O)N[C@@H](CS)C(=O)N[C@H](C(N)=O)[C@@H](C)O)[C@@H](C)O)[C@@H](C)O)[C@@H](C)O)C1=O)C(N)=O)C(C)C` (stereo partly drawn), for which the MIC is 16 µg/mL in data set [1]; above 64 µg/mL in [2]; 4 to 8 µg/mL in data set [3]; above 64 µg/mL in data set [4]; above 64 µg/mL in [5]; above 64 µg/mL in data set [6]. The MIC in [7] is 2 to 8 µg/mL; in data set [8] it was 8 to 32 µg/mL; in data set [9], 32 to 64 µg/mL; in data set [10] it was 64 µg/mL. Further, the hemolysis at 100 µM in data set [11] is below 1%. In addition, the Ratio lay in the range of 2 to 8 in [12] and 2 to 4 in [13].
